Compounds with a hit are over-represented: about 3.5% of the library has one in this group of screens.
MrgX1 allo act: positive allosteric modulators of MrgX1, primary screen, HEK293 cells, Fluo-4 calcium flux; FDSS; stronger effect = higher value; B-score at 10 µM; actives 0.63% (n = 310,000); AID 588675, 2011;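 active = plate-corrected calcium response at least 3 library SD above typical, normal starting fluorescence, not activating the receptor alone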;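 also: compound read alongside a low EC10 to EC30 dose of BAM8-22 agonist; peak minus trough fluorescence over baseline measured at the second addition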
RGS4 inh: RGS4 inhibitors, primary screen, cell-based, HEK293 M3R inducible RGS4, calcium flux | Fluo-4 calcium flux; stronger effect = higher value; triggered by carbachol at its EC20 | actives 0.45% (n = 310,000) | B-score at 10 µM | AID 463165, 2010;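 active = B-score, a plate-corrected calcium signal, over three deviations above library mean, with baseline fluorescence within five deviations of library mean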;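 also: RGS4 expression induced by doxycycline in cells with stable M3 receptor; B-score is computed from the integrated fluorescence ratio over baseline after carbachol; higher B-score means a larger calcium signal and so more RGS4 inhibition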
Target sequence (P49798 whole entry, looked up): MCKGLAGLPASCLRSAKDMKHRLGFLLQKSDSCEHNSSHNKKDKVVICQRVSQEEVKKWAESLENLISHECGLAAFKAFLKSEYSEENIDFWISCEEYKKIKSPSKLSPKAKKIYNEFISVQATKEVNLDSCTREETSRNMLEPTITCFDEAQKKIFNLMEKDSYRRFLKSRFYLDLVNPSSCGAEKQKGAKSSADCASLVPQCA
RGS4 act: RGS4 potentiators or activators, primary screen, cell-based, HEK293 M3R inducible RGS4, calcium flux; carbachol calcium flux Fluo4; stronger effect = lower value; B-score at 10 µM; actives 0.92% (n = 310,000); AID 463111, 2010;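 active = B-score of the integrated calcium signal more than 4 SD below the library mean, with starting fluorescence not abnormally high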;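 also: negative B-score means reduced calcium response which marks RGS4 activation or potentiation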
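Reagent: ECmax carbachol challenge; Test system: M3R-expressing HEK293 line, RGS4 induced by doxycycline; Schedule: overnight RGS4 induction, 30 min dye load 37 °C, 20 min compound RT; Detection: calcium dye Fluo4 fluorescence; Read-out: Agonist-evoked peak-minus-minimum fluorescence over baseline, integrated ratio, B score.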
MrgX1 antag: antagonists of human MrgX1 receptor, primary screen, HEK293 cells, Fluo-4 calcium flux. BAM8-22 antagonism; stronger effect = lower value. B-score at 10 µM. actives 1.3% (n = 310,000). AID 588676, 2011;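 active = calcium-response B-score plate-corrected more than 3 library SD below zero, starting fluorescence within 5 deviations, no agonist response on first addition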;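 also: peak minus trough fluorescence over baseline after final BAM8-22 challenge near maximal dose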
MrgX1 ag: agonists of human MrgX1 receptor, primary screen, HEK293 cells, Fluo-4 calcium flux | Mas-related G-protein coupled receptor member X1 (Homo sapiens), Q96LB2 | Fluo-4 calcium fluorescence, agonist mode; stronger effect = higher value | B-score at 10 µM | actives 0.44% (n = 310,000);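 active = calcium response B-score plate-corrected fluorescence ratio at least 3 library SD, with starting fluorescence B-score inside 5 SD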
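Assay system: stable human MrgX1 HEK293 cell line. Quantity: 15,000 cells per well. Schedule: cells plated overnight, dye loaded 0.5 h 37 °C, 0.5 h room temperature. Detection: Fluo-4 NW calcium-flux fluorescence, kinetic read. Read-out basis: peak-minus-minimum fluorescence over baseline, converted to B scores. Control set: positive and negative control wells on each plate.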
MrgX1 ant reconf: MrgX1 receptor antagonists, duplicate retest, confirmation, HEK293 cells, Fluo-4 calcium flux | shares compounds with MrgX1 antag | actives 19% (n = 2,300) | remaining BAM8-22 calcium response % of control (stronger effect = lower value), % at 10 µM | BAM8-22 calcium flux; stronger effect = lower value;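 active = remaining agonist calcium response no higher than 100% minus 3 SD of agonist-only control wells, with starting fluorescence near control levels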;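 also: agonist BAM8-22 given at a near maximal EC90 to ECmax level; peak minus minimum fluorescence divided by baseline after agonist addition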
HEK293 Ca flux: nonspecific calcium signal in parental HEK293, confirmation, counter-screen for MrgX1 antagonist project, parental HEK293 cells, Fluo-4 calcium flux | fluorescence ratio F(max-min)/F0 at 10 µM | shares compounds with MrgX1 antag | AID 624111, 2012 | actives 2% (n = 4,000) | Fluo-4 calcium fluorescence, FDSS;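 active = duplicate-averaged calcium fluorescence ratio at least three times the standard deviation of buffer wells, a nonspecific response in parental cells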
HEK293 Ca counter: calcium response in parental HEK293 cells, primary screen, counter-screen for MrgX1 allosteric activator project, cell-based, Fluo-4 calcium flux, duplicate; shares compounds with MrgX1 antag; Fluo-4 fluorescence ratio; stronger effect = higher value; fluorescence ratio F(max-min)/F0 at 10 µM; actives 0.4% (n = 4,000);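 active = calcium fluorescence ratio, averaged over duplicates, at least 3 SD of the buffer-well ratio, meaning a nonspecific response in receptor-free cells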;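 also: untransfected parental HEK293 lacking MrgX1 used as counterscreen for MrgX1 allosteric activators; fluorescence change taken during the second addition on a kinetic imager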
HEK293 Ca cntr2: calcium response in parental HEK293 cells, primary screen, counter-screen for MrgX1 agonist project, cell-based, Fluo-4 calcium flux, duplicate, agonist mode; shares compounds with MrgX1 antag; fluorescence ratio F(max-min)/F0 at 10 µM; Fluo-4 calcium fluorescence (FDSS); stronger effect = higher value; actives 8.7% (n = 4,000);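 active = calcium fluorescence ratio at least three times the spread of buffer wells, meaning a non-specific response in parental cells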
Starred values were filed as active, the others as inactive; i = inactive; . = not tested or not shown.

SMILES	MrgX1 allo act	RGS4 inh	RGS4 act	MrgX1 antag	MrgX1 ag	MrgX1 ant reconf	HEK293 Ca flux	HEK293 Ca counter	HEK293 Ca cntr2
Cc1ccc(C(=O)NC(N(C)C)C(Cl)(Cl)Cl)cc1 (stereo unspecified)	i	i	i	-4.5*	i	i	i	i	i
CN(CCCNC(=O)c1cc2c(=O)[nH]c3ccccc3c2n1C)Cc1ccccc1	i	i	i	-5.7*	i	i	i	i	i
COc1ccc(S(=O)(=O)Nc2nc3ccccc3nc2Nc2ccc3c(c2)OCO3)cc1	i	i	i	-5.1*	i	i	i	i	i
Cc1ccc(C)c(S(=O)(=O)N2CCN(C(=O)C(C)Sc3ccccc3)CC2)c1 (stereo unspecified)	i	i	i	i	i	.	.	.	.
CCOC(=O)c1ccc2c(c1)nc(COc1ccc3ccccc3c1)n2CC	i	i	-7.3*	-5.2*	i	i	i	i	i
O=C1CCSc2ccc(Cl)cc2N1Cc1ccccc1	i	i	i	-4.6*	i	75%*	i	i	i
CCOc1ccc(S(=O)(=O)N2CCN(Cc3ccc4c(c3)OCO4)CC2)cc1Cl	i	i	i	i	i	.	.	.	.
CCNc1ccc(C(=O)OCC)cc1NC(=O)c1cccc(N(C)C)c1	i	i	i	i	i	.	.	.	.
COc1cc(/C=N\NC(=O)C2CC3C=CC2C3)ccc1O (stereo unspecified)	i	i	i	i	i	.	.	.	.
COc1ccc(NC(=O)c2cc3cccc(OC)c3oc2=Nc2ccc(C(=O)O)cc2)cc1OC	.	i	i	.	.	.	.	.	.
COc1cc(OC)c(C(=O)OCC(=O)NCCC2=CCCCC2)cc1OC	i	i	i	i	i	.	.	.	.
COc1ccc(CCNC(=O)C(=O)N2CCCC2)cc1OC	i	i	i	i	i	.	.	.	.
CCn1c(=O)n(CC)c2cc(S(=O)(=O)N3CCC(c4ccccc4)CC3)ccc21	i	i	i	-7.1*	i	i	i	i	i
COc1cc2nc(NC(=O)c3ccc(F)cc3Cl)sc(=O)c2cc1OC	i	i	i	i	i	.	.	.	.
O=C(O)C(Cc1ccccc1)N1C(=O)/C(=C/c2ccccc2)SC1=S (stereo unspecified)	i	i	i	i	i	.	.	.	.
CSc1nc2ccc(NC(=O)C3CCCO3)cc2s1 (stereo unspecified)	i	i	i	-6.8*	i	i	i	i	i
CCOC(=O)c1c(C)[nH]c(C)c1S(=O)(=O)NCC1CCN(Cc2cccc(F)c2)CC1	i	i	i	i	i	.	.	.	.
O=C(Nc1ccc(Cl)c(Cl)c1)Nc1ccccc1NS(=O)(=O)c1cccs1	i	i	i	-7.3*	i	74%*	i	i	i

High-throughput results from PubChem BioAssay.
